Screens (PubChem BioAssay)
In the library only some 2.1% were active in any assay of this set; here they are far more common.
Cneo AK release: causes C. neoformans cell lysis. adenylate kinase release luminescence, 4 h; normalised: neutral wells 0, clomiphene wells 100. lysis activity, % at 15 µM. hit rate 0.2% among 360,000. AID 651654;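 active = mean lysis activity across replicates of at least 80%, whatever share of replicates individually reach that level; inactive = mean lysis activity below 80%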
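Signal: Adenylate kinase release luminescence | Assay system: Log-phase Cryptococcus neoformans yeast cells | Input: Cells at 5 × 10^6 per mL | Buffer or medium: Fresh YPD growth medium | Compound: Single dose | Schedule: Static 4 h at 37 °C with compound, 1 h detection | Controls: Clomiphene | Read-out: Luminescence rise reflecting yeast cell lysis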
C2C12 statin: suppressors of simvastatin-induced myotoxicity in C2C12 myotubes; rescue of ATP level, % at 7.49 µM; ATP luminescence, 48 h; scaled: DMSO 0, geranylgeraniol control 100; hit rate 0.78% among 330,000;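 active = mean ATP rescue above about 67%, or every replicate alone reaching that limit, limit read from the data, passing the limit was not always enough; inconclusive = no clear call, values can overlap the other calls; inactive = mean under the limit and some replicate under it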;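 also: myotubes were challenged with 10 µM simvastatin during compound exposure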
XiGFP reactiv: activators of X-chromosome reactivation in mouse fibroblasts; activation, % at 7.58 µM; hit rate 0.055% among 360,000; AID 743238; XiGFP mouse fibroblasts, % GFP-positive cells imaging, 3 d; cells co-treated with 5-aza-dC sensitizer; scaled so ellipticine positive control = 100%;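 active = mean normalized replicate activation at least 10% and every replicate at or above 10%; inconclusive = only one of the two criteria met; inactive = mean below 10% and not all replicates reach 10%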
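System: 68-5-11 XiGFP fibroblast line; Timing: 3 days compound exposure; Compound dosing: one concentration, pinned; Benchmarks: positive control ellipticine, 6 µM final; Buffer or medium: DMEM containing 5-aza-dC.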
DENV2 CPE: DENV2-induced cell death inhibition; DENV2-infected cells, cytopathic effect rescue, plate reader; CPE inhibition, % at 9.99 µM; hit rate 1.7% among 350,000; in the data active = CPE inhibition above about 20%, passing the limit was not always enough; inconclusive = no clear call, values can overlap the other calls; tested in BHK-21 cells
Of the large screens only hits and unclear results are named; the others gave an inactive call.

CC(=O)N(C)C[C@H]1[C@H](c2ccc(-c3ccccc3F)cc2)[C@@H](CO)N1C(C)=O	DENV2 CPE 32
COc1ccccc1CNC(=O)C[C@H]1C[C@H]2c3cc(NC(=O)Nc4ccc(C(F)(F)F)cc4)ccc3O[C@H]2[C@@H](CO)O1	none
Cc1cccc(S(=O)(=O)N2CCCCN3[C@H](CO)[C@H](c4ccc(-c5ccccc5)cc4)[C@@H]3C2)c1	none (no result: C2C12 statin, XiGFP reactiv)
COCC#Cc1ccc2c(c1)O[C@H](CN(C)Cc1ccccc1)[C@H](C)CN([C@H](C)CO)S2(=O)=O	none
O=C(C[C@@H]1CC[C@H]2[C@@H](COC[C@H](O)CN2C(=O)c2ccccc2F)O1)NCc1ccccc1	DENV2 CPE 86
COc1ccc(-c2ccc3c(c2)[C@@H]2[C@@H](CCN2C(=O)C2CCCC2)[C@H](CO)N3C)cc1	none (no result: Cneo AK release, C2C12 statin)
C[C@@H]1CN([C@@H](C)CO)C(=O)Cc2cc(NC(=O)Nc3ccccc3)ccc2O[C@@H]1CN(C)C(=O)Nc1ccccc1	none
Cc1cc(C(=O)Nc2cccc3c2O[C@H](CN(C)S(=O)(=O)c2ccc(Cl)cc2)[C@H](C)CN([C@@H](C)CO)C3=O)n(C)n1	none
CO[C@H]1CN(C)C(=O)c2cc(NC(=O)NC(C)C)ccc2OC[C@H](C)N(Cc2cncnc2)C[C@H]1C	none (no result: DENV2 CPE)
COc1ccc(OCCNS(=O)(=O)c2ccc3oc4ccccc4c3c2)cc1	C2C12 statin 101 (no result: XiGFP reactiv, DENV2 CPE)
COc1ccc(NC(=O)N(C)C[C@H]2Oc3ccc(NC(=O)C4CC4)cc3CC(=O)N([C@H](C)CO)C[C@@H]2C)cc1	DENV2 CPE 24.2
Nc1nnc(N)c2ccccc12	none (no result: Cneo AK release, C2C12 statin)
COc1ccccc1NC(=O)COc1ccc(CO)cc1Cl	C2C12 statin 75 (no result: XiGFP reactiv, DENV2 CPE)
Cc1ccc(S(=O)(=O)Nc2ccc3c(c2)C(=O)N([C@@H](C)CO)C[C@H](C)[C@H](CN(C)C(=O)Nc2c(C)noc2C)OCCCC[C@H](C)O3)cc1	none (no result: C2C12 statin)
CCCC(=O)Nc1ccc2c(c1)OC[C@H](C)N(Cc1ccccn1)C[C@H](C)[C@H](OC)CN(C)C2=O	Cneo AK release 112.7
CNC[C@@H]1Oc2ncc(Br)cc2C(=O)N([C@H](C)CO)C[C@@H]1C	DENV2 CPE inconclusive
Cn1c(C(=O)N2CCCC(C(=O)O)C2)cc2sccc21 (stereo unspecified)	C2C12 statin 95.9 (no result: XiGFP reactiv, DENV2 CPE)
O=S1(=O)Nc2c(ccc3cccnc23)-c2ccccc21	C2C12 statin 109 (no result: XiGFP reactiv, DENV2 CPE)
COc1ccc(CN(C)C[C@@H]2Oc3ccc(NS(=O)(=O)c4ccc(F)cc4)cc3C(=O)N([C@H](C)CO)C[C@@H]2C)cc1	none
CCCC(=O)Nc1ccc2c(c1)C(=O)N(C)C[C@@H](OC)[C@@H](C)CN(Cc1ccc(-c3ccccn3)cc1)[C@@H](C)CO2	none
C[C@H](CO)N1C[C@H](C)[C@H](CN(C)C(=O)C2CCC2)Oc2ncc(C3=CCCC3)cc2C1=O	DENV2 CPE 30
C[C@H](CO)N1C[C@H](C)[C@H](CN(C)C(=O)Nc2ccc(F)cc2)OCCCC[C@H](C)Oc2ccc(NS(=O)(=O)c3ccccc3)cc2C1=O	none (no result: C2C12 statin)
C[C@@H]1CN([C@@H](C)CO)C(=O)c2cc(N(C)C)ccc2O[C@@H](C)CCCCO[C@H]1CN(C)C(=O)CCC(F)(F)F	DENV2 CPE inconclusive
Cn1c(=O)c2c(ncn2CC(=O)OCC(=O)NC2CCCc3ccccc32)n(C)c1=O (stereo unspecified)	C2C12 statin 88 (no result: XiGFP reactiv, DENV2 CPE)
COc1ccc2c3c(n(C)c2c1)[C@@H](CO)N(C(=O)C1CCCCC1)CC31CCN(C(=O)c2ccncc2)CC1	DENV2 CPE 42 (no result: Cneo AK release, C2C12 statin)
Cc1cc2ccccc2cc1C(=O)c1ccccc1	none
Cc1noc(C)c1S(=O)(=O)N(C)C[C@@H]1OCCCC[C@@H](C)Oc2ccc(NS(=O)(=O)c3ccc(Cl)cc3)cc2C(=O)N([C@H](C)CO)C[C@H]1C	DENV2 CPE 30.8 (no result: C2C12 statin)
Cn1c(CCN2CCCC2)nc2cc(NC(=O)COc3ccc(Cl)cc3)ccc21	none
F[B-](F)(F)COc1ccccc1	DENV2 CPE 36
COc1ccc(-c2cnc3c(c2)C(=O)N([C@H](C)CO)C[C@@H](C)[C@H](CN(C)S(=O)(=O)c2ccc(OC)cc2)O3)cc1	none (no result: Cneo AK release, DENV2 CPE)
COc1cc(OC)cc(-c2nc3nc(C)c(CCC(=O)O)c(C)n3n2)c1	C2C12 statin 117 (no result: XiGFP reactiv, DENV2 CPE)
O=C(C[C@@H]1CC[C@@H](NC(=O)Cc2ccccn2)[C@@H](CO)O1)NCCc1ccncc1	none
C[C@@H]1CCCCO[C@@H](CN(C)C(=O)c2ccccc2)[C@@H](C)CN([C@H](C)CO)C(=O)c2cc(NS(=O)(=O)c3ccccc3)ccc2O1	none (no result: C2C12 statin)
CCC(=O)N1C[C@@H](O)COC[C@H]2O[C@@H](CC(=O)N3CCCCC3)CC[C@@H]21	none
COc1ccc(-c2ccc3c(c2)[C@@H]2[C@@H](CCN2C(=O)C2CCOCC2)[C@@H](CO)N3C)cc1	DENV2 CPE 115
CC=Cc1ccc2n(c1=O)C[C@@H]1[C@@H](CO)[C@H](C(=O)NC3CCCC3)N(C(=O)C3CC3)[C@H]21 (mixture of isomers)	none (no result: Cneo AK release, C2C12 statin)
CO[C@H](CN(C)CC1CCOCC1)[C@H](C)CN(C(=O)Nc1ccc(F)cc1)[C@@H](C)CO	none
O=c1[nH]c2cc(Cl)ccc2n1-c1ccccc1	C2C12 statin 99.6 (no result: XiGFP reactiv, DENV2 CPE)
CS(=O)(=O)N1C[C@@H]2N[C@H](C1)[C@@H]2c1ccc(-c2ccccc2)cc1	DENV2 CPE 100 (no result: Cneo AK release, C2C12 statin)
COCCNC(=O)C1CC2Cn3c(nc4cc(C)c(C)cc43)C2N1C (stereo unspecified)	DENV2 CPE 29
CO[C@@H]1CN(C)C(=O)c2cc(NS(C)(=O)=O)ccc2OC[C@@H](C)N(C(=O)CN(C)C)C[C@@H]1C	DENV2 CPE 20.6
COCCNC(=O)C1(C)CCN(C(=O)c2ccc3sccc3c2)C1 (stereo unspecified)	DENV2 CPE 53.7
Cn1cnc(S(=O)(=O)N2CCCCN3[C@H](CO)[C@@H](c4ccc(-c5ccccc5)cc4)[C@H]3C2)c1	DENV2 CPE 26 (no result: C2C12 statin)
C[C@H]1CN([C@@H](C)CO)C(=O)c2cc(/C=C/c3ccccc3)cnc2O[C@@H]1CN(C)S(=O)(=O)c1cccs1	none
C[C@@H]1CN([C@@H](C)CO)C(=O)c2cccc(N(C)C)c2O[C@H]1CN(C)C(=O)Nc1ccc(C(F)(F)F)cc1	Cneo AK release 99
